These results are taken from ChEMBL document CHEMBL4043120 (Bioorg Med Chem, 2017).

Calls of active or inactive are those of the source. No cut-off for these calls is given here.

In experiment [1] the target is T1, Histone-lysine N-methyltransferase EHMT1 (Homo sapiens) (UniProt Q9H9B1).
T1 sequence (whole entry): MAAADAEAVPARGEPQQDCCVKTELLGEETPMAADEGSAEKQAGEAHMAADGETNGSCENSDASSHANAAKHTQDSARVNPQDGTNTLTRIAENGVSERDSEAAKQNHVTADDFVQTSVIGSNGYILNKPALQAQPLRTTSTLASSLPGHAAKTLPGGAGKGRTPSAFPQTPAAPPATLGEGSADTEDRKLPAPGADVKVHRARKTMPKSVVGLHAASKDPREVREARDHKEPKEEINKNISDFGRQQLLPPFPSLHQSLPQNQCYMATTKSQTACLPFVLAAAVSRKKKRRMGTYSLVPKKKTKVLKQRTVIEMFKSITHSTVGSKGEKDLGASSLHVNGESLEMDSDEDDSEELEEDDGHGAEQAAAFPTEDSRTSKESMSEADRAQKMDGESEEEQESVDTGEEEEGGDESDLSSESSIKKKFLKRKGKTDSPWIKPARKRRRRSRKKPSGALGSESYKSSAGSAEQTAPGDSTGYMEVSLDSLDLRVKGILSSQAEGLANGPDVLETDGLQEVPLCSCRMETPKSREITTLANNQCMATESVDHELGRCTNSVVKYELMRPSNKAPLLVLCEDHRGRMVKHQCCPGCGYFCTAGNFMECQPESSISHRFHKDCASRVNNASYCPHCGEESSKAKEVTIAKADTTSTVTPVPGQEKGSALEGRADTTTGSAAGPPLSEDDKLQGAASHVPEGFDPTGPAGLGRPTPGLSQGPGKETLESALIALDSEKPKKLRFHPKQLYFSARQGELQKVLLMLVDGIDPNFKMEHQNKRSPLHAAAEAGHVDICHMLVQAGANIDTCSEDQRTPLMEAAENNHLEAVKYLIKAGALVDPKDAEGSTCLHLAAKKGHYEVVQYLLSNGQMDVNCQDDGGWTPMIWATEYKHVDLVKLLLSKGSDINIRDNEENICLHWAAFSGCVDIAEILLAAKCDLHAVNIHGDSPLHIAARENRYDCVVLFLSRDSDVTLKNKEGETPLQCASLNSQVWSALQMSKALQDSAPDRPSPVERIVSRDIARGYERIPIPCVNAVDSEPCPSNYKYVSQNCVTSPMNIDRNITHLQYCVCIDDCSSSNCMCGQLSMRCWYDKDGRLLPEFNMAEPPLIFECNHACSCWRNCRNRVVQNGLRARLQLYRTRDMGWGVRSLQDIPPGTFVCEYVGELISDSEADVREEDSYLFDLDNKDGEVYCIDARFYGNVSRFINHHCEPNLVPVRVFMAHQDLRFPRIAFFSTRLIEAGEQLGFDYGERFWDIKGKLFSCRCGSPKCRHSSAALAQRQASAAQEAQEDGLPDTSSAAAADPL
In words: Inhibition of EHMT1 (unknown origin) at 200 uM preincubated for 5 mins followed by SAM and biotinylated H3K9 peptide addition measured after 120 mins by HTRF assay relative to control. The method, boiled down:
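Final EHMT1 0.4 nM, biotinylated unmethylated H3(1-21)K9 peptide 150 nM, SAM 6 μM in 50 mM Tris-HCl pH 8.8, 50 mM NaCl, 1 mM DTT, 0.01% Tween-20; samples at 200 μM, 1% DMSO final. Detection by Eu-antibody plus streptavidin-XL665, 60 min. HTRF read: excitation 320 or 340 nm, emission 665/620 nm.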

Experiment [2] addresses T2, Histone-lysine N-methyltransferase EHMT2 (Homo sapiens) (UniProt Q96KQ7).
T2 sequence (whole entry): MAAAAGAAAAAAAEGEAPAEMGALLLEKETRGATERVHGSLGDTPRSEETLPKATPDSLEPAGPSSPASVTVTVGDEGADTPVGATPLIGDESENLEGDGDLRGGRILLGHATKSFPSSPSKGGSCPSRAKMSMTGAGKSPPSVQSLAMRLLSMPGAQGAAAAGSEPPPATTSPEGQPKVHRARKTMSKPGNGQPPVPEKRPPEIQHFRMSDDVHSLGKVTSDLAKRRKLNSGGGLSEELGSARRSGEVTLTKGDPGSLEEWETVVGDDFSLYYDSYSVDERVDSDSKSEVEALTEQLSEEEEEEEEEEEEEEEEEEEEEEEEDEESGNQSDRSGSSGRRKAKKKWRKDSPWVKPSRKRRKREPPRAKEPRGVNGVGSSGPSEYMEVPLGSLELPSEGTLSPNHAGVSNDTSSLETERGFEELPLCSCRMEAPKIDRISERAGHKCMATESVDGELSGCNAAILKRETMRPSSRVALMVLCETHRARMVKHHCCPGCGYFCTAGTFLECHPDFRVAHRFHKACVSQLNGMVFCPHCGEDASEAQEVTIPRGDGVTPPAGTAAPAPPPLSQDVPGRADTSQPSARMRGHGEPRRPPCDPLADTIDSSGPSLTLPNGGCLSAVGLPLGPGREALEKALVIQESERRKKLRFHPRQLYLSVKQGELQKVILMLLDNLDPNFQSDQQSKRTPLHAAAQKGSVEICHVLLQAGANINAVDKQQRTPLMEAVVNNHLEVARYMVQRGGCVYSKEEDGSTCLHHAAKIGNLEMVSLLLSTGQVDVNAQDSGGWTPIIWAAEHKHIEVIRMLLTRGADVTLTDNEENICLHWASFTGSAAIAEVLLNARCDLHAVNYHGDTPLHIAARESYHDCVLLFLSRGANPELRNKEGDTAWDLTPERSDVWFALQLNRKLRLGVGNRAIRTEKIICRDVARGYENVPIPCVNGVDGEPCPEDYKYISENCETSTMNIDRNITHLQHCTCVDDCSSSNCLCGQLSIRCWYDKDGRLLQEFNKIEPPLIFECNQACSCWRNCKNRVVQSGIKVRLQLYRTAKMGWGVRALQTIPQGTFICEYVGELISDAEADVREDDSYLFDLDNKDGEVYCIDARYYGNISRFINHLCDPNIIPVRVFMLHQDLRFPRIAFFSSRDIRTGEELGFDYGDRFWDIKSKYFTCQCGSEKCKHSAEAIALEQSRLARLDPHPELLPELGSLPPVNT
In words: Inhibition of EHMT2 (unknown origin) at 400 uM preincubated for 15 mins followed by SAM and biotinylated H3K9 peptide addition measured after 30 mins by TR-FRET assay relative to control. A digest of the protocol:
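Single-point EHMT2 screen at 400 μM, 1% DMSO. Final 0.6 nM EHMT2, 0.5 µM biotinylated H3(1-21)K9 peptide, 3 µM SAM in 50 mM Tris-HCl pH 9.0, 50 mM NaCl, 1 mM DTT, 0.01% Tween-20. Detection 60 min with final 2 nM Eu-antibody, 50 nM ULight-streptavidin, 0.0001% poly-L-lysine. TR-FRET read at 665/620 nm.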

Experiment [3] deals with T1, Histone-lysine N-methyltransferase EHMT1 (Homo sapiens). In words: (§1) Inhibition of EHMT1 (unknown origin) preincubated for 5 mins followed by SAM and biotinylated H3K9 peptide addition measured after 120 mins by HTRF assay. The method, boiled down:
(§2)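 Final 0.4 nM enzyme, 150 nM biotinylated H3(1-21)K9 peptide, 6 μM SAM, pH 8.8 Tris buffer, 1% DMSO. Eu-antibody/SA-XL665 HTRF read at 665/620 nm. Mean±SEM of 3-4 independent experiments in triplicate.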

Experiment [4] concerns the target T2, Histone-lysine N-methyltransferase EHMT2 (Homo sapiens). In words: (§3) Inhibition of EHMT2 (unknown origin) preincubated for 15 mins followed by SAM and biotinylated H3K9 peptide addition measured after 30 mins by TR-FRET assay.
Experiment [5] addresses Protein arginine N-methyltransferase 1 (Homo sapiens) (UniProt Q99873). Description: Inhibition of PRMT1 (unknown origin) at 400 uM preincubated for 5 mins followed by SAM and H4 (1 to 25 residues) peptide addition measured after 1 hr by HTRF assay relative to control.
The target in experiment [6] is T3, Histone-lysine N-methyltransferase EHMT1 (Homo sapiens, UniProt Q9H9B1).
T3 sequence (Q9H9B1 whole entry): T1 sequence (whole entry)
Described as §1. The method, boiled down:
as §2

Experiment [7] addresses T4, Histone-lysine N-methyltransferase EHMT2 (Homo sapiens, UniProt Q96KQ7).
T4 sequence (Q96KQ7 whole entry): T2 sequence (whole entry)
Described as §3.

Experiment [8] concerns MDA-MB-231. Description: Antiproliferative activity against human MDA-MB-231 cells at 200 uM after 72 hrs by sulforhodamine B assay relative to control. It is filed as functional. Particulars: MDA-MB-231, 72 h.
The test system of experiment [9] is HL-60. Description: Antiproliferative activity against human HL60 cells at 200 uM after 72 hrs by CCK8 assay relative to control. The following applies: HL-60, 72 h. It is filed as functional.

Protein arginine N-methyltransferase 1 (Homo sapiens), sequence (Q99873 whole entry, looked up, the tested form may be a part): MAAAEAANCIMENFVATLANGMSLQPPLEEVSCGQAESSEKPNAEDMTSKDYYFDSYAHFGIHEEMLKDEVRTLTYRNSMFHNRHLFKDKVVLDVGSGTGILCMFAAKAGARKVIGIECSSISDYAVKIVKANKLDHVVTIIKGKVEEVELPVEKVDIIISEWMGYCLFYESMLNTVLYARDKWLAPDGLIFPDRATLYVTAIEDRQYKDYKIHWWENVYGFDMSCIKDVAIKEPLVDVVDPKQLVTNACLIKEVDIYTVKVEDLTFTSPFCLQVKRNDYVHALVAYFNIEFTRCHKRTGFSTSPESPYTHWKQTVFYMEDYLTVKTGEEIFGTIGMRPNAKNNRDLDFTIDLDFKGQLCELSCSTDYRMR

With `Nc1ncnc2c1ncn2[C@@H]1O[C@H](C[C@@H](N)CCC2CCCCC2)[C@@H](O)[C@H]1O`, the inhibition in [1] is 40.9%; in [2] it was 42.7%; in experiment [3], “Dose-dependent effect”; in [4] it was “Dose-dependent effect”.

In the case of `Nc1ncnc2c1ncn2[C@@H]1O[C@H](C[C@@H](N)CC2CCCC2)[C@@H](O)[C@H]1O`, the inhibition entry in experiment [5] is “inactive”. The inhibition in [1] is 75.7%; in experiment [2] it was 55.3%; in experiment [3], “Dose-dependent effect”; in experiment [4] it was “Dose-dependent effect”. In addition, the half-maximal inhibitory concentration (IC50) in [6] (read-out: IC50) was found to be 95.1 µM; in experiment [7], 191 µM.

For the compound `Nc1ncnc2c1ncn2[C@@H]1O[C@H](C[C@H](N)CC2CC2)[C@@H](O)[C@H]1O`, the inhibition is 20% in experiment [5]; 52.2% in experiment [1]; 65.7% in experiment [2]; “Dose-dependent effect” in [3]; “Dose-dependent effect” in experiment [4]. For the same compound, the midpoint of inhibition in [7], the IC50, lay at 67.2 µM.

Turning to `Nc1ncnc2c1ncn2[C@@H]1O[C@H](C[C@@H](N)CC2CCC2)[C@@H](O)[C@H]1O`, the inhibition entry in [5] was “inactive”. For the same compound, the inhibition was 69.7% in [1], 58.9% in experiment [2], “Dose-dependent effect” in experiment [3] and “Dose-dependent effect” in experiment [4]. Further, the values for the IC50 in experiment [6] (read-out: IC50) and in experiment [7] were 47.7 µM and 169 µM, respectively.

Regarding `Nc1ncnc2c1ncn2[C@@H]1O[C@H](C[C@H](N)CCC2CCCCC2)[C@@H](O)[C@H]1O`, the inhibition in experiment [1] is 46.3%; in experiment [2] it was 47.8%; in [3], “Dose-dependent effect”; in [4], “Dose-dependent effect”.

For `Nc1ncnc2c1ncn2[C@@H]1O[C@H](C[C@@H](N)CC2CCCCC2)[C@@H](O)[C@H]1O`, in experiment [5], the inhibition result was “inactive”. The inhibition in experiment [1] was 72.7%; in [2] it was 43.7%; in experiment [3], “Dose-dependent effect”; in experiment [4], “Dose-dependent effect”. The IC50 in experiment [6] (read-out: IC50) was 204 µM.

For `CN(CC1CCCCC1)C[C@H]1O[C@@H](n2cnc3c(N)ncnc32)[C@H](O)[C@@H]1O`, in experiment [1], the inhibition result was “inactive”. Also, the inhibition is 31.9% in experiment [2], “Dose-dependent effect” in experiment [3] and “Dose-dependent effect” in experiment [4]. For the same compound, the half-inhibitory concentration (IC50) result in [6] was “Not Active”.

Take `COc1cc2nc(N3CCCN(C)CC3)nc(NC3CCN(Cc4ccccc4)CC3)c2cc1OC`: the inhibition at 200 µM turned out to be 87.2% in experiment [8] and 81.8% in experiment [9].

Take `Nc1ncnc2c1ncn2[C@@H]1O[C@H](C[C@H](N)CC2CCC2)[C@@H](O)[C@H]1O`: the inhibition in [1] was 53.2%; in experiment [2] it was 44%; in experiment [3], “Dose-dependent effect”; in experiment [4], “Dose-dependent effect”. Further, the IC50 in [6] (read-out: IC50) worked out at 115 µM.

In the case of `Nc1ncnc2c1ncn2[C@@H]1O[C@H](C[C@H](N)CC2CCCCC2)[C@@H](O)[C@H]1O`, the inhibition result in experiment [5] is “inactive”. The inhibition is 58.1% in experiment [1], 45.3% in [2], “Dose-dependent effect” in experiment [3] and “Dose-dependent effect” in [4]. The IC50 in experiment [6] (read-out: IC50) was 146 µM.

As to `CCN(CC1CCCCC1)C[C@H]1O[C@@H](n2cnc3c(N)ncnc32)[C@H](O)[C@@H]1O`, the inhibition in experiment [1] was 24.1%; in experiment [2] it was 39.1%; in experiment [3] it was “Dose-dependent effect”; in [4], “Dose-dependent effect”.

As for `CCCN(CC1CCCCC1)C[C@H]1O[C@@H](n2cnc3c(N)ncnc32)[C@H](O)[C@@H]1O`, the inhibition entry in experiment [1] is “inactive”. Further, the inhibition in experiment [2] was 19.8%; in experiment [3], “Dose-dependent effect”; in experiment [4], “Dose-dependent effect”. Also, in experiment [6], the IC50 result is on record as “Not Active”.

With `Nc1ncnc2c1ncn2[C@@H]1O[C@H](C[C@H](N)CC2CCCC2)[C@@H](O)[C@H]1O`, the inhibition in [1] is 12.5%; in experiment [2] it was 43.6%; in experiment [3] it was “Dose-dependent effect”; in [4] it was “Dose-dependent effect”.
